Calls of active or inactive are those of the source.
Columns and labels:
K562 [1] = assay: Effect on TXNIP gene expression in human K562 cells assessed as change in mRNA transcript expression at 10 nM after 48 hrs by DNA microarray analysis relative to control; format: functional
Method in brief: (§1)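 K562 CML cells (b3a2 Bcr-Abl) kept under standard culture conditions were exposed to 10 nM conjugate and harvested at 6, 12, 24 and 48 h. Untreated controls were harvested at 48 h. Whole-transcript oligonucleotide microarray profiling was done, and changes of at least twofold versus control were scored.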

K562 [2] = assay: Effect on HIST2H2AB gene expression in human K562 cells assessed as change in mRNA transcript expression at 10 nM after 48 hrs by DNA microarray analysis relative to control; format: functional
Method in brief: (§2)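 K562 CML cells (b3a2 Bcr-Abl) in standard ATCC-recommended culture, exposed once to 10 nM conjugate and harvested at 48 h. Untreated controls were also collected at 48 h. Transcripts were profiled on Human Gene 1.0 ST whole-genome oligonucleotide arrays, and each treated level was expressed relative to the untreated control, with a cutoff of at least twofold change.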

K562 [3] = assay: Effect on SLC7A8 gene expression in human K562 cells assessed as change in mRNA transcript expression at 10 nM after 48 hrs by DNA microarray analysis relative to control; format: functional; method in brief: as §2
K562 [4] = assay: Effect on PSMB6 gene expression in human K562 cells assessed as change in mRNA transcript expression at 10 nM after 48 hrs by DNA microarray analysis relative to control; format: functional; method in brief: as §2
K562 [5] = assay: Effect on HIST1H3B gene expression in human K562 cells assessed as change in mRNA transcript expression at 10 nM after 48 hrs by DNA microarray analysis relative to control; format: functional
Method in brief: (§3)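 Transcripts were profiled on Affymetrix GeneChip Human Gene 1.0 ST arrays in K562 cells treated at 10 nM. Treated cells were collected at 6, 12, 24 and 48 h; untreated controls were collected at 48 h. Transcripts changed at least twofold versus control were scored.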

K562 [6] = assay: Effect on PITPNC1 gene expression in human K562 cells assessed as change in mRNA transcript expression at 10 nM after 48 hrs by DNA microarray analysis relative to control; format: functional; method in brief: as §2
K562 [7] = assay: Effect on HIST1H3J gene expression in human K562 cells assessed as change in mRNA transcript expression at 10 nM after 48 hrs by DNA microarray analysis relative to control; format: functional; method in brief: as §3
K562 [8] = assay: Effect on SLFN14 gene expression in human K562 cells assessed as change in mRNA transcript expression at 10 nM after 48 hrs by DNA microarray analysis relative to control; format: functional; method in brief: as §2
K562 [9] = assay: Effect on HIST1H4J gene expression in human K562 cells assessed as down-regulation of mRNA transcript expression at 10 nM after 48 hrs by DNA microarray analysis relative to control; format: functional; method in brief: as §2
K562 [10] = assay: Effect on RP11-195B gene expression in human K562 cells assessed as change in mRNA transcript expression at 10 nM after 48 hrs by DNA microarray analysis relative to control; format: functional; method in brief: as §2
K562 [11] = assay: Effect on HIST2H2AA gene expression in human K562 cells assessed as change in mRNA transcript expression at 10 nM after 48 hrs by DNA microarray analysis relative to control; format: functional; method in brief: as §2
K562 [12] = assay: Effect on HTR1F gene expression in human K562 cells assessed as change in mRNA transcript expression at 10 nM after 48 hrs by DNA microarray analysis relative to control; format: functional; method in brief: as §2
K562 [13] = assay: Effect on HIST1H1E gene expression in human K562 cells assessed as change in mRNA transcript expression at 10 nM after 48 hrs by DNA microarray analysis relative to control; format: functional; method in brief: as §3
K562 [14] = assay: Effect on THBS1 gene expression in human K562 cells assessed as change in mRNA transcript expression at 10 nM after 48 hrs by DNA microarray analysis relative to control; format: functional; method in brief: as §1
K562 [15] = assay: Effect on LGALS3BP gene expression in human K562 cells assessed as change in mRNA transcript expression at 10 nM after 48 hrs by DNA microarray analysis relative to control; format: functional; method in brief: as §2
[16] = tested on: histone H4c gene fragment DNA (human); assay: Binding affinity to 5'-AGAAAA-3' sequence of 223 bp human histone H4c gene fragment DNA assessed as DNA alkylating activity at 5 to 100 nM after 15 hrs by PAGE
K562 [17] = assay: Effect on PRF1 gene expression in human K562 cells assessed as change in mRNA transcript expression at 10 nM after 48 hrs by DNA microarray analysis relative to control; format: functional; method in brief: as §2
K562 [18] = assay: Induction of apoptosis in human K562 cells assessed as late apoptotic cells at 125 nM after 48 hrs by annexin-V FITC and propidium iodide staining-based FACS analysis; format: functional
Method in brief: (§4)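 K562 cells were exposed to conjugate in culture medium for 48 h, then stained with annexin V-FITC plus propidium iodide. Cell populations were quantified by flow cytometry.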

K562 [19] = assay: Effect on HIST2H2B gene expression in human K562 cells assessed as change in mRNA transcript expression at 10 nM after 48 hrs by DNA microarray analysis relative to control; format: functional; method in brief: as §2
K562 [20] = assay: Induction of apoptosis in human K562 cells assessed as viable cells at 125 nM after 48 hrs by annexin-V FITC and propidium iodide staining-based FACS analysis; format: functional; conditions: K562, 48 h, read-out: Activity; method in brief: as §4
K562 [21] = assay: Effect on CLCA1 gene expression in human K562 cells assessed as change in mRNA transcript expression at 10 nM after 48 hrs by DNA microarray analysis relative to control; format: functional; method in brief: as §3
K562 [22] = assay: Downregulation of histone H4C mRNA expression in human K562 cells at 250 nM after 48 hrs by real-time PCR analysis; format: functional
Method in brief: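 Treated K562 cells were assayed by one-step real-time RT-PCR. Reverse transcription ran 50 °C for 10 min, then hot-start polymerase activation at 95 °C for 15 min. Cycling was 45 cycles of 95 °C 15 s, 55 °C 30 s and 72 °C 30 s. Levels were normalized to GAPDH mRNA; error shown as standard deviation.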

K562 [23] = assay: Effect on HIST1H2BH gene expression in human K562 cells assessed as change in mRNA transcript expression at 10 nM after 48 hrs by DNA microarray analysis relative to control; format: functional; method in brief: as §3
K562 [24] = assay: Effect on TRIB3 gene expression in human K562 cells assessed as change in mRNA transcript expression at 10 nM after 48 hrs by DNA microarray analysis relative to control; format: functional; method in brief: as §1
K562 [25] = assay: Effect on LOC85391 gene expression in human K562 cells assessed as change in mRNA transcript expression at 10 nM after 48 hrs by DNA microarray analysis relative to control; format: functional; method in brief: as §2
K562 [26] = assay: Effect on BAMBI gene expression in human K562 cells assessed as change in mRNA transcript expression at 10 nM after 48 hrs by DNA microarray analysis relative to control; format: functional; method in brief: as §3
K562 [27] = assay: Effect on HSPA1A gene expression in human K562 cells assessed as change in mRNA transcript expression at 10 nM after 48 hrs by DNA microarray analysis relative to control; format: functional; method in brief: as §2

Q: How did the “fold change (FC)” value (K562 [1]) turn out when `CC(=O)Nc1cn(C)c(C(=O)Nc2cn(C)c(C(=O)NCCC(=O)Nc3cn(C)c(C(=O)NCCCC(=O)Nc4cc(C(=O)Nc5cn(C)c(C(=O)Nc6ccc7[nH]c(C(=O)N8CC(CCl)c9c8cc(O)c8ccccc98)cc7c6)n5)n(C)c4)n3)n2)n1` (configuration not stated) was run?
A: >=2

Q: What about the “fold change (FC)” value (K562 [2]) of the same molecule?
A: >=2

Q: What about the “fold change (FC)” value (K562 [3]) of the same molecule?
A: >=2

Q: And the “fold change (FC)” value (K562 [4])?
A: >=2

Q: And the “fold change (FC)” value (K562 [5])?
A: >=2

Q: What about the “fold change (FC)” value (K562 [6]) of the same molecule?
A: >=2

Q: What about the “fold change (FC)” value (K562 [7]) of the same molecule?
A: >=2

Q: And the “fold change (FC)” value (K562 [8])?
A: >=2

Q: What about the “fold change (FC)” value (K562 [9]) of the same molecule?
A: 2.61

Q: What about the “fold change (FC)” value (K562 [10]) of the same molecule?
A: >=2

Q: And the “fold change (FC)” value (K562 [11])?
A: >=2

Q: And the “fold change (FC)” value (K562 [12])?
A: >=2

Q: And the “fold change (FC)” value (K562 [13])?
A: >=2

Q: And the “fold change (FC)” value (K562 [14])?
A: >=2

Q: And the “fold change (FC)” value (K562 [15])?
A: >=2

Q: And the Activity [16]?
A: Active

Q: And the “fold change (FC)” value (K562 [17])?
A: >=2

Q: And the Activity (K562 [18])?
A: 9.21%

Q: And the “fold change (FC)” value (K562 [19])?
A: >=2

Q: What about the viability at 0.125 µM (K562 [20]) of the same molecule?
A: 80.3%

Q: What about the “fold change (FC)” value (K562 [21]) of the same molecule?
A: >=2

Q: And the Activity (K562 [22])?
A: 93%

Q: And the “fold change (FC)” value (K562 [23])?
A: >=2

Q: What about the “fold change (FC)” value (K562 [24]) of the same molecule?
A: >=2

Q: What about the “fold change (FC)” value (K562 [25]) of the same molecule?
A: >=2

Q: What about the “fold change (FC)” value (K562 [26]) of the same molecule?
A: >=2

Q: And the “fold change (FC)” value (K562 [27])?
A: >=2
